Experimental data: ChEMBL document CHEMBL2401628, “Low toxicity and unprecedented anti-osteoclast activity of a simple sulfur-containing gem-bisphosphonate: a comparative study” (Eur J Med Chem, 2013)
Activity calls are given as the source filed them. The rule behind the calls is not given here.

How the values were obtained:
PBMC = test: Antiosteoclast activity in human PBMC assessed as reduction of osteoclasts formation by measuring TRAcP positive multinucleated cells at 10 uM after 7 days; assay type: functional, cell-based
In short: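 Blood mononuclear cells from healthy donors, adhered 1 h, then cultured 7 days in osteoclast differentiation medium with drug added from the start. Cells were fixed in 3% paraformaldehyde/2% sucrose, permeabilized in 0.5% Triton, and stained for TRAcP for 60 min at 37 °C. TRAcP-positive multinucleated cells were counted as % of untreated differentiated cultures, duplicate wells, 4 cultures from 2 donors.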

Osteoclast [1] = test: Inhibition of human osteoclast-mediated type 1 bone collagen degradation assessed as release of europium-labeled collagen fragments at 0.1 uM after 7 days by time-resolved fluorescence assay; assay type: functional, cell-based
In short: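 Mononuclear cells were seeded on Europium-labelled human type I collagen and cultured 7 days in differentiation medium, then drug was added; total culture time was 14 days. Released fragments in supernatant were measured by time-resolved fluorescence (excitation 340 nm, emission 615 nm). Result is the RFU ratio of treated to untreated osteoclasts, quadruplicate wells, 2 donors.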

L929 [2] = test: Cytotoxicity against mouse L929 cells assessed as reduction of cell viability after 72 hrs by neutral-red uptake assay; assay type: cell-based; details: l929, 72 h
In short: (§1)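 Mouse L929 fibroblasts in DMEM with 10% FCS, seeded 0.8 × 10³ cells/well and allowed to adhere 24 h. They were then exposed to serial dilutions of compound (stocks 10 mM in PBS pH 7.4) for 72 h; untreated medium served as negative control. Cells took up 0.4% neutral red diluted 1:80 for 2 h at 37 °C, and dye was extracted in 50% ethanol/1% acetic acid and read at 540 nm. Result is the OD ratio of treated to negative control, triplicate wells, 5 experiments.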

Osteoclast [3] = test: Proapoptotic activity in human osteoclasts at 10 uM after 7 days using Hoechst 33258 staining; assay type: functional, cell-based
In short: (§2)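 Blood mononuclear cells from donors were differentiated into osteoclasts for 7 days, then exposed to drug for a further 7 days. After fixing, cells were stained with phalloidin-TRITC 0.3 mg/mL plus Hoechst 33258 for 30 min at room temperature. Multinucleated F-actin-ring cells with apoptotic nuclear bodies were counted over the whole well as % of all multinucleated cells, duplicate wells, 4 cultures from 2 donors.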

Osteoclast [4] = test: Induction of apoptosis in human osteoclasts at 100 uM after 7 days using Hoechst 33258 staining; assay type: functional, cell-based; in short: as §2
Hydroxyapatite = test: Binding affinity to hydroxyapatite at 0.07 mmol up to 120 hrs by 31P NMR-spectroscopy relative to H3PO4
L929 [5] = test: Cytotoxicity against mouse L929 cells assessed as reduction of cell viability at 100 uM after 72 hrs by neutral-red uptake assay; assay type: cell-based; details: l929, 72 h; in short: as §1
L929 [6] = test: Cytotoxicity against mouse L929 cells assessed as reduction of cell viability at 10 to 100 uM after 72 hrs by neutral-red uptake assay; assay type: cell-based; details: l929, 72 h; in short: as §1
Osteoclast [7] = test: Inhibition of human osteoclast-mediated type 1 bone collagen degradation assessed as release of europium-labeled collagen fragments at 10 uM after 7 days by time-resolved fluorescence assay; assay type: functional, cell-based
In short: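 Adherent monocytes from Ficoll-isolated peripheral blood of healthy donors were seeded on human type I bone collagen and differentiated in osteoclast medium for 7 days. They were then exposed to three drug concentrations until day 14. Supernatant was mixed with fluorophore-releasing reagent and Europium-labelled fragments were read by time-resolved fluorescence (ex 340, em 615 nm). Values are the RFU ratio of treated to untreated osteoclasts, from 2 donors in quadruplicate.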

NCCC(O)(P(=O)(O)O)P(=O)(O)O [PAMIDRONIC ACID]
inhibition (PBMC): Active | inhibition (Osteoclast [1]): inactive | Activity (L929 [2]): Dose-dependent effect | Activity (Osteoclast [3]): inactive | Activity (Osteoclast [4]): Active

O=P(O)(O)C(CNc1ccccc1)P(=O)(O)O
inhibition (PBMC): Active | Activity (Hydroxyapatite): 66% | Activity (L929 [5]): Toxic | Activity (L929 [6]): Toxic

O=P(O)(O)C(CSCCO)P(=O)(O)O
inhibition (PBMC): Active | inhibition (Osteoclast [1]): inactive | Activity (Hydroxyapatite): 70% | Activity (L929 [5]): Toxic | Activity (Osteoclast [3]): Active | Activity (Osteoclast [4]): Active | inhibition (Osteoclast [7]): Active | Activity (L929 [6]): Toxic

O=P(O)(O)C(O)(Cn1ccnc1)P(=O)(O)O
Activity (Hydroxyapatite): 82%

O=P(O)(O)C(CSc1ccccc1)P(=O)(O)O
inhibition (PBMC): inactive | Activity (Hydroxyapatite): 34% | Activity (L929 [5]): Toxic | Activity (L929 [6]): Toxic

O=P(O)(O)C(CN1CCOCC1)P(=O)(O)O
inhibition (PBMC): Active | Activity (Hydroxyapatite): 65% | Activity (L929 [5]): Toxic | Activity (L929 [6]): Toxic

O=P(O)(O)C(CNc1ccccn1)P(=O)(O)O
inhibition (PBMC): Active | inhibition (Osteoclast [1]): Active | Activity (Hydroxyapatite): 94% | Activity (L929 [2]): Dose-dependent effect | Activity (Osteoclast [3]): Active | Activity (Osteoclast [4]): Active | inhibition (Osteoclast [7]): Active
